OX1R antag-1: blocks the human orexin 1 receptor. O43613. OX1R-expressing cells, FRET antagonist read-out. inhibition, % at 6.6 µM. 330,000 compounds, 1.8% hits; in the data active means inhibition mostly above about 38%, no sharp cut-off; inactive means mostly below about 40%;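 further: 0% = agonist challenge alone and 100% = reference antagonist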
TAAR1 antagonist: human TAAR1 antagonism; Q96RJ0; CHO RD-HGA16 TAAR1, Fluo-8 calcium fluorescence, antagonist; inhibition, % at 3 µM; 360,000 compounds, 1.5% hits;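 active means inhibition above a per-plate cutoff, the mean inhibition of test compounds on that plate plus 3 SD, cut at about 49% in these data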;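 further: 0% = DMSO plus EC80 beta-PEA response and 100% = DMSO alone without agonist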
Target sequence (Q96RJ0 whole entry, looked up): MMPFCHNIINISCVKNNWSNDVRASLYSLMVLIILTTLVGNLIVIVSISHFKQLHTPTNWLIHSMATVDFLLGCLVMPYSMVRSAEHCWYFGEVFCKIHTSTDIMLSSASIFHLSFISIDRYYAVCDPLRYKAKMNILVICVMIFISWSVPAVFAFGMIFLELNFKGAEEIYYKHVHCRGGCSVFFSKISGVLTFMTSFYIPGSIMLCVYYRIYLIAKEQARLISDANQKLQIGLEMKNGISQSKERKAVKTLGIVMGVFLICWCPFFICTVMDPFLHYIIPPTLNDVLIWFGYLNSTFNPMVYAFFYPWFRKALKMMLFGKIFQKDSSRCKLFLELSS
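Material: CHO RD-HGA16 cells bearing hTAAR1; compound dosing: one-point dosing, 3 µM nominal final; schedule: dye loading 75 min at 37 °C, then 30 min room temperature; measured by: calcium fluorescence with Fluo-8; control set: vehicle and agonist controls; replication: n of 1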
OX1R antag-2: blocks the human orexin 1 receptor; O43613; CHO/OX1R cells, Fluo-8 calcium fluorescence, orexin A; inhibition, % at 5 µM; 330,000 compounds, 0.43% hits;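 active means inhibition above its plate's threshold, mean inhibition of all tested compounds on the plate plus 3 SD, cut at about 37% in these data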;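 further: 0% = orexin A challenge wells and 100% = SB-334867-A antagonist wells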
TAAR1 agonist: agonists of human TAAR1; CHO RD-HGA16 TAAR1, Fluo-8 calcium fluorescence; vehicle wells 0%, saturating PEA agonist 100%; Q96RJ0; AID 624467; activation, % at 3 µM; 360,000 compounds, 0.99% hits;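 active means activation above the mean activation of all test compounds in the run plus 3 SD, cut at about 38% in these data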
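Signal – calcium-sensitive Fluo-8 signal, excitation 470-495, emission 515-575 nm · System – RD-HGA16 (CHO) cells co-expressing Gα16 and hTAAR1 · Incubation – 17-24 h seeding, 75 min 37 °C dye, 30 min RT · Compound dosing – 3 µM single concentration · Repeats – no replicates (n 1)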
CHO parental Ca: signal in parental CHO cells, OX1R antagonist counter-screen | parental CHO-K1, ATP-induced calcium, Fluo-8 fluorescence | inhibition, % at 5.6 µM | 330,000 compounds, 0.63% hits;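 active means inhibition above that plate's mean sample inhibition plus 3 SD, cut at about 26% in these data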;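 further: 0% = ATP-challenged DMSO wells and 100% = DMSO wells without ATP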
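Material: parental CHO cells / Compound: single nominal dose of 5.6 µM per compound / Signal: Fluo-8 fluorescence / Replicates: singlicate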
Numbers without * were called inactive; nt = not tested or not shown. This is a sample that favours compounds with a hit; in the whole collection about 3.9% have one here.

SMILES	OX1R antag-1	TAAR1 antagonist	OX1R antag-2	TAAR1 agonist	CHO parental Ca
CCOc1cc(/C=C(/C#N)c2nc3ccccc3[nH]2)ccc1OCc1ccc(C(=O)O)o1	4	-18	-11	0	-3
Cc1ccc(NC(=S)N2CCCC(O)C2)cc1 (centres undefined)	6	-3	0	1	-12
CCOC(=O)[C@]12CCC=C1N(Cc1cccc3ccccc13)C(=O)[C@H](CC(=O)N1CCCC1)C2	nt	4	nt	1	nt
c1ccc2[nH]c(CCCCc3nc4ccccc4[nH]3)nc2c1	3	-1	-26	38*	-23
CCc1ccccc1NC(=O)C1CCN(S(C)(=O)=O)CC1	6	-24	-2	2	-11
O=C(COC(=O)Cc1c[nH]c2ccccc12)Nc1cc(S(=O)(=O)N2CCOCC2)ccc1Cl	6	35	-18	13	-11
O=C(N/C(=C\c1ccc([N+](=O)[O-])cc1)C(=O)N1CCCCC1)c1ccccc1Br	51*	17	-31	2	-28
CCOc1ccc(NC2=CC(=O)C(=O)c3ccccc32)cc1	nt	-4	nt	1	nt
CC(=O)c1cc2cccc(OC3(C)CCN(Cc4ccc(-c5ccccn5)cc4)C3)c2o1 (centres undefined)	nt	-10	nt	3	nt
CCOc1cc(CNC2CCCC2)cc(Cl)c1OCc1ccccc1	6	19	0	58*	0
COc1cc(/C=C2\SC(=Nc3ccccc3)N(CCc3c[nH]c4ccccc34)C2=O)ccc1OC(C)C(=O)O (centres undefined)	19	13	5	0	6
CCCCNc1c(-c2cccc(SC3CCCCC3)c2)nc2ccc(Cl)cn12	29	26	-36	3	-40
O=C(Nc1ccc(S(=O)(=O)Nc2ccc(Cl)cc2)cc1)C1CCCO1 (centres undefined)	9	5	14	41*	8
COc1cc(F)cc(-c2ccc3c(c2)c(-c2cccs2)c(-c2cc(OC)cc(OC)c2)n3C)c1	4	10	8	50*	-1
Cc1ccc(CC(=O)NC2CCSC2=O)cc1 (centres undefined)	6	-2	-5	3	-10
CCCCNC(=O)c1c(N)[nH]c(C(=O)c2ccccc2)c1-c1ccc(Cl)cc1	nt	-8	nt	2	nt
COc1ccc(CN=Cc2[nH]c3ccc(Br)c(Cl)c3c2O)cc1	19	106*	-14	-3	-5
CCOc1ccc(N(CC(=O)NCCSCc2ccco2)S(=O)(=O)c2ccc(F)cc2)cc1	4	-7	-31	-1	-20
COc1cccc(Nc2nnc(SCc3cc([N+](=O)[O-])cc4c3OCOC4)s2)c1	68*	34	-17	3	5
COc1ccc(N=Cc2ccccc2O)cc1	nt	-8	nt	1	nt
CCOc1ccc(C(C(=O)NCC2CCCO2)N(Cc2cccs2)C(=O)c2snc(C(N)=O)c2N)cc1 (centres undefined)	20	54*	-9	24	-5
COc1ccc(S(N)(=O)=O)cc1C(=O)OCC(=O)N1c2ccccc2NC(=O)C1(C)C	-3	0	9	15	-4
Cc1nc(SCCc2nc3ccccc3[nH]2)c2oc3ccccc3c2n1	59*	-1	31	2	-15
COc1ccc(Nc2nc(Nc3ccc(OC)cc3OC)nc(N3CCN(C)CC3)n2)c(OC)c1	8	-3	-16	5	2
CC/C(=N\Nc1ccc([N+](=O)[O-])cc1)c1ccccc1	53*	nt	-37	nt	-5
SMILES	OX1R antag-1	TAAR1 antagonist	OX1R antag-2	TAAR1 agonist	CHO parental Ca
COC(=O)c1cccc(NC(=O)Nc2ccc(Cl)cc2)c1	21	23	24	11	46*
Cc1ccc2c(c1)S(=O)(=O)N(C)C(c1ccccc1)=C2	nt	53*	nt	-1	nt
C=CCNc1ncnc2c1ncn2[C@H]1CN(CCc2ccccc2)C[C@@H](CO)O1	nt	-18	nt	38*	nt
COc1ccc(N2C(=O)c3n[nH]c(C)c3C2c2ccccc2)cc1 (centres undefined)	nt	-16	nt	0	nt
Nc1cc2ccccc2cc1NS(=O)(=O)N1CCCCC1	nt	-9	nt	0	nt
O=[N+]([O-])c1ccc(N=Nc2ncc[nH]2)cc1	nt	3	nt	6	nt
O=C(NCC1CCCO1)C(c1cccs1)N(Cc1cccs1)C(=O)Cn1nnc(-c2cccs2)n1 (centres undefined)	51	49*	-8	14	-25
Oc1ccc(Cl)cc1CNCc1ccc(F)c(F)c1	0	5	1	43*	-10
COc1cc(/C=N/NC(=O)c2ccc3c(c2)OCCO3)cc(Cl)c1O	13	-15	-12	17	-2
Cc1ccccc1Nc1nc(N)nc(CSc2nnc3sc4ccccc4n23)n1	2	2	-18	12	2
COc1cccc(/C=N/Nc2ncnc(N)c2[N+](=O)[O-])c1OC	38	nt	-8	nt	-7
COc1cccc(-n2c(C)nc3c(cnn3-c3ccc(C)cc3)c2=O)c1	18	17	-5	2	9
COCCNc1ccc(S(=O)(=O)N2CCCC2)cc1[N+](=O)[O-]	36	7	-20	5	-23
Cc1cc(C(=O)Nc2cccc(C(=O)O)c2)c(C)o1	6	14	-18	6	-6
CCOC(=O)[C@]12CCCC=C1N(Cc1ccc(Cl)cc1Cl)C(=O)[C@H](CC(=O)N1CCN(C(=O)c3ccco3)CC1)C2	nt	-22	nt	0	nt
CC(C)c1ccc([C@@H]2O[C@H](CCc3ccccc3)CC3=C2C(=O)OC(C)(C)O3)cc1	nt	18	nt	1	nt
CCCOC(=O)c1ccc(Oc2c(-c3ccc(O)cc3O)n[nH]c2C)cc1	2	16	4	15	50*
N#Cc1cccc(-c2csc(C(O)c3ccco3)n2)c1 (centres undefined)	nt	-24	nt	2	nt
Cc1cccc(C)c1NC1=NC2(CCCCC2)N=C(N)N1	11	-11	12	4	0
O=C(CN1C(=O)/C(=C\c2ccccc2Cl)Oc2ccccc21)NCc1cccnc1	72*	-20	-16	18	-24
O=[N+]([O-])c1ccc(N2CCN(C(=S)NC3CCCCC3)CC2)cc1	64	52*	49*	10	33*
Cc1cnc2ncc3sccc3c2c1	-1	-3	6	0	2
COC(=O)CSc1nc(-c2cccs2)ccc1C#N	68*	6	17	13	-21
Cc1ccc(S(=O)(=O)N2CCC[C@H]2C(=O)Nc2ccccc2C)cc1	48*	-13	7	1	-20
COCc1[nH]nc2c1C(c1ccc3c(c1)OCO3)N(Cc1ccccc1)C2=O (centres undefined)	nt	9	nt	1	nt
CCOc1cc(CNCC(C)C)cc(Cl)c1OCc1ccccc1	21	-18	-18	16	-24

Source: PubChem BioAssay (The Scripps Research Institute Molecular Screening Center)
